ChEMBL document CHEMBL1255491, “Altered growth, pigmentation, and antimicrobial susceptibility properties of Staphylococcus aureus due to loss of the major cold shock gene cspB” (2010)
≈ marks a conversion by molar mass, not a printed value.

Columns and labels:
Assay type in all cases: functional
Staphylococcus aureus [1] = test: Antimicrobial activity against Staphylococcus aureus BD2 harboring wild-type cspB gene by Etest
Method in brief: (§1)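 MIC by Etest strip (daptomycin, gentamicin, teicoplanin, trimethoprim-sulfamethoxazole), following the manufacturer's protocol with changes. Inoculum came from cells grown in TSB at 37°C for at least 20 h.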

Staphylococcus aureus [2] = test: Antimicrobial activity against Staphylococcus aureus BD1 harboring aphA-3 insertion in cspB gene by Etest; method in brief: as §1
Staphylococcus aureus [3] = test: Antimicrobial activity against methicillin-resistant Staphylococcus aureus isolate COL by Etest; method in brief: as §1
Staphylococcus aureus [4] = test: Antimicrobial activity against methicillin-resistant Staphylococcus aureus COL grown at 37 degC and measured at 15 degC by Etest
Method in brief: (§2)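 Strain COL was grown in TSB at 37°C to mid-log phase, split into equal halves, and kept 1 h at 37°C (control) or 15°C (cold shock). Etest strips for daptomycin, gentamicin or trimethoprim-sulfamethoxazole were then applied per the manufacturer.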

Staphylococcus aureus [5] = test: Antimicrobial activity against methicillin-resistant Staphylococcus aureus COL grown at 37 degC and measured at 37 degC by Etest; method in brief: as §2
Staphylococcus aureus [6] = test: Antimicrobial activity against methicillin-resistant Staphylococcus aureus COL grown at 15 degC and measured at 15 degC by Etest
Staphylococcus aureus [7] = test: Antimicrobial activity against methicillin-resistant Staphylococcus aureus COL grown at 15 degC and measured at 37 degC by Etest; method in brief: as §2
Staphylococcus aureus [8] = test: Ratio of MIC for methicillin-resistant Staphylococcus aureus COL grown at 37 degC and measured at 37 degC to MIC for methicillin-resistant Staphylococcus aureus COL grown at 37 degC and measured at 15 degC by Etest
Staphylococcus aureus [9] = test: Ratio of MIC for methicillin-resistant Staphylococcus aureus COL grown at 15 degC and measured at 37 degC to MIC for methicillin-resistant Staphylococcus aureus COL grown at 15 degC and measured at 15 degC by Etest

Row | Compound | MIC (Staphylococcus aureus [1]) [µg/mL] | MIC (Staphylococcus aureus [2]) [µg/mL] | MIC (Staphylococcus aureus [3]) [µg/mL] | MIC (Staphylococcus aureus [4]) [µg/mL] | MIC (Staphylococcus aureus [5]) [µg/mL] | MIC (Staphylococcus aureus [6]) [µg/mL] | MIC (Staphylococcus aureus [7]) [µg/mL] | Ratio (Staphylococcus aureus [8]) | Ratio (Staphylococcus aureus [9])
1 | CC(=O)N[C@@H]1[C@H](Oc2c3cc4cc2Oc2ccc(cc2Cl)[C@@H](O[C@@H]2O[C@@H](CO)[C@@H](O)[C@H](O)[C@@H]2NC(C)=O)[C@@H]2NC(=O)[C@H](NC(=O)[C@@H]4NC(=O)[C@H]4NC(=O)[C@@H](Cc5ccc(c(Cl)c5)O3)NC(=O)[C@H](N)c3ccc(O)c(c3)Oc3cc(O)cc4c3)c3ccc(O)c(c3)-c3c(O[C@H]4O[C@H](CO)[C@@H](O)[C@@H](O)[C@@H]4O)cc(O)cc3[C@@H](C(=O)O)NC2=O)O[C@@H](CO)[C@@H](O)[C@@H]1O | 2 (≈ 1.13 µM) | 0.75 (≈ 0.424 µM) | 3 (≈ 1.7 µM) | – | – | – | – | – | –
2 | GENTAMICIN | 0.38 | 32 | 0.38 | 0.21 | 0.34 | 0.29 | 0.38 | – | –
3 | CCCCCCCCCC(=O)N[C@@H](Cc1c[nH]c2ccccc12)C(=O)N[C@H](CC(N)=O)C(=O)N[C@@H](CC(=O)O)C(=O)N[C@@H]1C(=O)NCC(=O)N[C@@H](CCCN)C(=O)N[C@@H](CC(=O)O)C(=O)N[C@H](C)C(=O)N[C@@H](CC(=O)O)C(=O)NCC(=O)N[C@H](CO)C(=O)N[C@@H]([C@H](C)CC(=O)O)C(=O)N[C@@H](CC(=O)c2ccccc2N)C(=O)O[C@@H]1C | 2 (≈ 1.23 µM) | 0.064 (≈ 0.0395 µM) | 1.5 (≈ 0.926 µM) | 0.46 (≈ 0.284 µM) | 1.5 (≈ 0.926 µM) | 0.63 (≈ 0.389 µM) | 1.5 (≈ 0.926 µM) | 4 | 2.4
